Results taken from ChEMBL document CHEMBL4325909, “Synthesis and evaluation of chalcone analogues containing a 4-oxoquinazolin-2-yl group as potential anti-tumor agents” (Eur J Med Chem, 2019).
Activity calls are given as the source filed them. No cut-off for these calls is given here.

What was measured:
HCT-116 [1] = test: Induction of mitochondrial membrane depolarization in human HCT116 cells at 2 times IC50 after 24 hrs by JC-1 staining based fluorescence microscopic analysis; assay type: functional, cell-based
In short: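 HCT-116 cells exposed at 2× IC50 for 24 h, washed, then stained with JC-1 in fresh medium for 20 min at 37 °C and rinsed. Red aggregates and green monomers imaged by fluorescence microscopy at 40×.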

A549 = test: Cytotoxicity against human A549 cells assessed as reduction in cell viability after 72 hrs by MTS assay; assay type: functional, cell-based; conditions: A549, 72 h
In short: (§1)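 MTS (CellTiter 96 AQueous One) proliferation read after 72 h of exposure across a concentration range. IC50 is the concentration giving 50% proliferation inhibition. Triplicate determinations in three independent experiments, mean ± SD.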

HCT-116 [2] = test: Cell cycle arrest in human HCT116 cells assessed as increase in accumulation of cells at sub-G1 phase after 24 hrs by propidium iodide staining-based flow cytometry method; assay type: functional
MCF7 [3] = test: Cytotoxicity against human MCF7 cells assessed as reduction in cell viability after 72 hrs by MTS assay; assay type: functional, cell-based; conditions: MCF7, 72 h
In short: (§2)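 Cells kept in DMEM with 10% FBS at 37 °C, 5% CO2. Proliferation read by MTS (CellTiter 96 AQueous One) 72 h after exposure across a concentration range. IC50 is the concentration giving 50% proliferation inhibition. Triplicate wells, three independent experiments, mean ± SD.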

MDA-MB-231 = test: Cytotoxicity against human MDA-MB-231 cells assessed as reduction in cell viability after 72 hrs by MTS assay; assay type: functional, cell-based; conditions: MDA-MB-231, 72 h; in short: as §1
HCT-116 [4] = test: Induction of apoptosis in human HCT116 cells assessed as viable cells at 1 times IC50 after 24 hrs by annexin V-FITC/propidium iodide staining-based flow cytometry method (reference value: 86.0%); assay type: functional
MCF-10A [5] = test: Induction of apoptosis in human MCF10A cells assessed as necrotic cells at 1 times IC50 after 24 hrs by annexin V-FITC/propidium iodide staining-based flow cytometry method (reference value: 0.57%); assay type: cell-based
MCF-10A [6] = test: Induction of apoptosis in human MCF10A cells after 24 hrs by annexin V-FITC/propidium iodide staining-based flow cytometry method; assay type: cell-based
MCF7 [7] = test: Cytotoxicity against human MCF7 cells assessed as reduction in cell viability at 20 uM after 72 hrs by MTS assay relative to control; assay type: functional
In short: (§3)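 Cells grown in DMEM with 10% FBS at 37 °C, 5% CO2, exposed to 20 μM for 72 h. Proliferation read by MTS and inhibition expressed relative to vehicle. ≥50% inhibition counted as active. Triplicate wells, three independent experiments.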

HeLa = test: Cytotoxicity against human HeLa cells assessed as reduction in cell viability after 72 hrs by MTS assay; assay type: functional, cell-based; in short: as §1
MCF-10A [8] = test: Induction of apoptosis in human MCF10A cells assessed as early apoptotic cells at 1 times IC50 after 24 hrs by annexin V-FITC/propidium iodide staining-based flow cytometry method (reference value: 0.20%); assay type: cell-based
HCT-116 [9] = test: Induction of apoptosis in human HCT116 cells assessed as late apoptotic cells at 2 times IC50 after 24 hrs by annexin V-FITC/propidium iodide staining-based flow cytometry method (reference value: 5.4%); assay type: functional
HCT-116 [10] = test: Induction of reactive oxygen species generation in human HCT116 cells assessed as increase in mitochondrial superoxide generation at 1 to 2 times IC50 after 24 hrs by MitoSOX red dye-based fluorescence microscopic analysis; assay type: functional, cell-based
HCT-116 [11] = test: Induction of apoptosis in human HCT116 cells assessed as viable cells at 2 times IC50 after 24 hrs by annexin V-FITC/propidium iodide staining-based flow cytometry method (reference value: 86.0%); assay type: functional
HCT-116 [12] = test: Induction of apoptosis in human HCT116 cells assessed as late apoptotic cells at 1 times IC50 after 24 hrs by annexin V-FITC/propidium iodide staining-based flow cytometry method (reference value: 5.4%); assay type: functional
MCF-10A [13] = test: Induction of apoptosis in human MCF10A cells assessed as early apoptotic cells at 2 times IC50 after 24 hrs by annexin V-FITC/propidium iodide staining-based flow cytometry method (reference value: 0.20%); assay type: cell-based
HCT-116 [14] = test: Induction of apoptosis in human HCT116 cells accumulation of cleaved caspase-9 level at 2 times IC50 after 8 hrs by Western blot analysis; assay type: functional, cell-based
In short: (§4)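 Whole lysates in SDS/β-mercaptoethanol sample buffer run on 4–18% gradient SDS-PAGE and transferred to PVDF. Blocked in 5% milk/PBST, primary antibodies overnight at 4 °C, HRP secondaries 1 h. β-actin served as loading reference.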

MCF-10A [15] = test: Induction of apoptosis in human MCF10A cells assessed as necrotic cells at 2 times IC50 after 24 hrs by annexin V-FITC/propidium iodide staining-based flow cytometry method (reference value: 0.57%); assay type: cell-based
[16] = Induction of apoptosis in human MCF10A cells assessed as viable cells at 2 times IC50 after 24 hrs by annexin V-FITC/propidium iodide staining-based flow cytometry method (reference value: 95.4%); assay type: cell-based, MCF-10A; conditions: read-out: Activity
HCT-116 [17] = test: Induction of apoptosis in human HCT116 cells accumulation of cleaved PARP1 level at 2 times IC50 after 12 hrs by Western blot analysis; assay type: functional, cell-based; in short: as §4
HCT-116 [18] = test: Induction of apoptosis in human HCT116 cells after 24 hrs by annexin V-FITC/propidium iodide staining-based flow cytometry method; assay type: functional, cell-based
HCT-116 [19] = test: Cytotoxicity against human HCT116 cells assessed as reduction in cell viability at 20 uM after 72 hrs by MTS assay relative to control; assay type: functional; in short: as §3
HCT-116 [20] = test: Cytotoxicity against human HCT116 cells assessed as reduction in cell viability after 72 hrs by MTS assay; assay type: functional, cell-based; conditions: HCT-116, 72 h; in short: as §2
HT-29 = test: Cytotoxicity against human HT-29 cells assessed as reduction in cell viability after 72 hrs by MTS assay; assay type: functional, cell-based; conditions: HT-29, 72 h; in short: as §1
[21] = Induction of apoptosis in human MCF10A cells assessed as viable cells at 1 times IC50 after 24 hrs by annexin V-FITC/propidium iodide staining-based flow cytometry method (reference value: 95.4%); assay type: cell-based, MCF-10A; conditions: read-out: Activity
HCT-116 [22] = test: Induction of apoptosis in human HCT116 cells accumulation of cleaved caspase-9 level at 2 times IC50 after 12 hrs by Western blot analysis; assay type: functional, cell-based; in short: as §4
HCT-116 [23] = test: Induction of apoptosis in human HCT116 cells assessed as early apoptotic cells at 1 times IC50 after 24 hrs by annexin V-FITC/propidium iodide staining-based flow cytometry method (reference value: 3.8%); assay type: functional
HCT-116 [24] = test: Induction of apoptosis in human HCT116 cells accumulation of cleaved caspase-7 level at 2 times IC50 after 12 hrs by Western blot analysis; assay type: functional, cell-based; in short: as §4
HCT-116 [25] = test: Induction of apoptosis in human HCT116 cells assessed as necrotic cells at 2 times IC50 after 24 hrs by annexin V-FITC/propidium iodide staining-based flow cytometry method (reference value: 4.8%); assay type: functional
[26] = Selectivity index, ratio of IC50 for human MCF10A cells to IC50 for human MCF7 cells; assay type: toxicity; conditions: MCF10A cells versus MCF7 cells, read-out: Ratio IC50
HCT-116 [27] = test: Induction of apoptosis in human HCT116 cells assessed as necrotic cells at 1 times IC50 after 24 hrs by annexin V-FITC/propidium iodide staining-based flow cytometry method (reference value: 4.8%); assay type: functional
MCF-10A [28] = test: Induction of apoptosis in human MCF10A cells assessed as late apoptotic cells at 2 times IC50 after 24 hrs by annexin V-FITC/propidium iodide staining-based flow cytometry method (reference value: 3.81%); assay type: cell-based
HCT-116 [29] = test: Induction of apoptosis in human HCT116 cells accumulation of cleaved caspase-3 level at 2 times IC50 after 12 hrs by Western blot analysis; assay type: functional, cell-based; in short: as §4
MCF-10A [30] = test: Cytotoxicity against human MCF10A cells assessed as reduction in cell viability after 72 hrs by MTS assay; assay type: cell-based; in short: as §1
HCT-116 [31] = test: Induction of apoptosis in human HCT116 cells assessed as early apoptotic cells at 2 times IC50 after 24 hrs by annexin V-FITC/propidium iodide staining-based flow cytometry method (reference value: 3.8%); assay type: functional
HCT-116 [32] = test: Induction of apoptosis in human HCT116 cells after 24 hrs by acridine orange/ethidium bromide staining-based fluorescence microscopic analysis; assay type: functional, cell-based
MCF-10A [33] = test: Induction of apoptosis in human MCF10A cells assessed as late apoptotic cells at 1 times IC50 after 24 hrs by annexin V-FITC/propidium iodide staining-based flow cytometry method (reference value: 3.81%); assay type: cell-based

## COc1ccc(OC)c(C(=O)/C=C/c2nc3ccccc3c(=O)[nH]2)c1
HCT-116 [1]
  Activity: Active
A549
  IC50: 12.7 µM
HCT-116 [2]
  Activity: Dose-dependent effect
MCF7 [3]
  IC50: 4.08 µM
MDA-MB-231
  IC50: 10.6 µM
HCT-116 [4]
  Activity: 78.2%
MCF-10A [5]
  Activity: 0.62%
MCF-10A [6]
  Activity: Dose-dependent effect
MCF7 [7]
  Activity: >=50%
HeLa
  IC50: 8.37 µM
MCF-10A [8]
  Activity: 0.3%
HCT-116 [9]
  Activity: 29.1%
HCT-116 [10]
  Activity: Active
HCT-116 [11]
  Activity: 54.3%
HCT-116 [12]
  Activity: 10.8%
MCF-10A [13]
  Activity: 1.19%
HCT-116 [14]
  Activity: Active
MCF-10A [15]
  Activity: 0.87%
[16]
  viability at 24 h, 2 times IC50: 92.6%
HCT-116 [17]
  Activity: Active
HCT-116 [18]
  Activity: Dose-dependent effect
HCT-116 [19]
  Activity: >=50%
HCT-116 [20]
  IC50: 3.56 µM
HT-29
  IC50: 6.18 µM
[21]
  viability at 24 h, 1 times IC50: 94.4%
HCT-116 [22]
  Activity: Active
HCT-116 [23]
  Activity: 2.1%
HCT-116 [24]
  Activity: Active
HCT-116 [25]
  Activity: 9.7%
[26]
  selectivity ratio: > 2
HCT-116 [27]
  Activity: 8.9%
MCF-10A [28]
  Activity: 5.38%
HCT-116 [29]
  Activity: Active
MCF-10A [30]
  IC50: 9.81 µM
HCT-116 [31]
  Activity: 6.9%
HCT-116 [32]
  Activity: Dose-dependent effect
MCF-10A [33]
  Activity: 4.67%
